Calls of active or inactive are those of the source.
Legend:
[1] = Cytotoxicity against mouse McCoy cells after 48 hrs at =<30 uM by MCC assay; type: cell-based
Method in brief: (§1)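 Cytotoxicity was tested by running the MCC procedure without inoculum: compound diluted in half with SPG, then diluted 1:40 onto McCoy monolayers and incubated 48 h at 37°C. Read-out by Alamar Blue, MTT and LDH kits. SPG served as negative control and Triton X-100 as positive control. Nontoxic was defined as <10% toxicity in all methods.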

Chlamydia trachomatis [2] = test: Antibacterial activity against Chlamydia trachomatis serovar E assessed as change in MCC at pH 4 to 8 after 5 mins by MCC assay in presence of sucrose- phosphate-glutamate buffer; type: functional, organism-based
Method in brief: (§2)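 Compounds and EBs were each diluted in SPG at pH 4, 5.5, 7 or 8 and mixed 1:1, so exposure pH was constant. Five 4-fold dilutions were used (top 60 μM peptide, 30 mM lipid). After 5 or 120 min, the mix was diluted 1:40 in pH 7.5 SPG and plated on McCoy cells. Inclusion counts were compared with a no-drug control at the same pH and time.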

Chlamydia trachomatis [3] = test: Antibacterial activity against Chlamydia trachomatis serovar D assessed as change in MCC at pH 4 to 8 after 5 mins by MCC assay in presence of sucrose- phosphate-glutamate buffer; type: functional, organism-based; method in brief: as §2
Chlamydia trachomatis [4] = test: Antibacterial activity against Chlamydia trachomatis serovar D assessed as change in MCC at pH 4 to 8 after 120 mins by MCC assay in presence of sucrose- phosphate-glutamate buffer; type: functional, organism-based; method in brief: as §2
[5] = Cytotoxicity against mouse McCoy cells after 48 hrs at =<30 uM by almar blue assay; type: cell-based; method in brief: as §1
Chlamydia trachomatis [6] = test: Antibacterial activity against Chlamydia trachomatis serovar L2 at => 6.25 mM after 5 mins relative to control; type: functional
Chlamydia trachomatis [7] = test: Antibacterial activity against Chlamydia trachomatis serovar L2 at 3.13 mM after 120 mins relative to control; type: functional; settings: serovar L2, 2 h
Method in brief: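 Serovar L2 EBs (5 × 10⁶ IFU/ml in SPG, pH 7.5) mixed 1:1 with ten 2-fold SPG dilutions (final 50 μM top peptide, 25 mM lipid), exposed 5 or 120 min, diluted 1:40, plated on McCoy cells; fixed with methanol after 36–48 h, anti-LPS/FITC stained. Triplicate wells, three fields each, three independent days; percent inhibition versus no-drug control ± SD.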

Chlamydia trachomatis [8] = test: Antibacterial activity against Chlamydia trachomatis serovar D at 1.88 mM at pH 4 after 5 mins by MCC assay in presence of sucrose- phosphate-glutamate buffer; type: functional, organism-based; settings: in the assay text read “after 120 mins” for “after 5 mins”; method in brief: as §2
Chlamydia trachomatis [9] = test: Antibacterial activity against Chlamydia trachomatis serovar D at 1.88 mM at pH 5.5 after 5 mins by MCC assay in presence of sucrose- phosphate-glutamate buffer; type: functional, organism-based; settings: in the assay text read “after 120 mins” for “after 5 mins”; method in brief: as §2
Chlamydia trachomatis [10] = test: Antibacterial activity against Chlamydia trachomatis serovar D at 1.88 mM at pH 8 after 5 mins by MCC assay in presence of sucrose- phosphate-glutamate buffer; type: functional, organism-based; settings: in the assay text read “after 120 mins” for “after 5 mins”; method in brief: as §2
Chlamydia trachomatis [11] = test: Antibacterial activity against Chlamydia trachomatis serovar E assessed as change in MCC at pH 4 to 8 after 120 mins by MCC assay in presence of sucrose- phosphate-glutamate buffer; type: functional, organism-based; method in brief: as §2
Chlamydia trachomatis [12] = test: Antibacterial activity against Chlamydia trachomatis serovar D after 5 mins by MCC assay in presence of simulated vaginal fluid; type: functional
Method in brief: (§3)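 C. trachomatis serovar EBs (5 × 10⁶ IFU/ml) diluted in 100% VFS (zinc-free for SFS), 100% SFS or 10% HSA, mixed 1:1 with five 4-fold SPG dilutions (final 60 μM/30 mM top; 50% VFS, 50% SFS, 5% HSA). After 5 or 120 min, diluted 1:40, inoculated onto McCoy monolayers. Inclusions stained with anti-LPS/FITC after 36–48 h. Inhibition versus no-drug control in the same fluid; MCC is complete inhibition.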

Chlamydia trachomatis [13] = test: Antibacterial activity against Chlamydia trachomatis serovar D after 120 mins by MCC assay in presence of simulated vaginal fluid; type: functional; settings: 2 h; method in brief: as §3
Chlamydia trachomatis [14] = test: Antibacterial activity against Chlamydia trachomatis serovar E after 5 mins by MCC assay in presence of simulated vaginal fluid; type: functional; method in brief: as §3
Chlamydia trachomatis [15] = test: Antibacterial activity against Chlamydia trachomatis serovar E after 120 mins by MCC assay in presence of simulated vaginal fluid; type: functional; settings: 2 h; method in brief: as §3
Chlamydia trachomatis [16] = test: Antibacterial activity against Chlamydia trachomatis serovar L2 after 5 mins by MCC assay in presence of simulated vaginal fluid; type: functional; settings: serovar L2, 5 min; method in brief: as §3
Chlamydia trachomatis [17] = test: Antibacterial activity against Chlamydia trachomatis serovar L2 after 120 mins by MCC assay in presence of simulated vaginal fluid; type: functional; settings: serovar L2, 2 h; method in brief: as §3
Chlamydia trachomatis [18] = test: Antibacterial activity against Chlamydia trachomatis serovar D after 5 mins by MCC assay in presence of simulated seminal fluid; type: functional; method in brief: as §3
Chlamydia trachomatis [19] = test: Antibacterial activity against Chlamydia trachomatis serovar D after 120 mins by MCC assay in presence of simulated seminal fluid; type: functional; settings: 2 h; method in brief: as §3
Chlamydia trachomatis [20] = test: Antibacterial activity against Chlamydia trachomatis serovar E after 5 mins by MCC assay in presence of simulated seminal fluid; type: functional; method in brief: as §3
Chlamydia trachomatis [21] = test: Antibacterial activity against Chlamydia trachomatis serovar E after 120 mins by MCC assay in presence of simulated seminal fluid; type: functional; settings: 2 h; method in brief: as §3
Chlamydia trachomatis [22] = test: Antibacterial activity against Chlamydia trachomatis serovar L2 after 5 mins by MCC assay in presence of simulated seminal fluid; type: functional; settings: serovar L2, 5 min; method in brief: as §3
Chlamydia trachomatis [23] = test: Antibacterial activity against Chlamydia trachomatis serovar L2 after 120 mins by MCC assay in presence of simulated seminal fluid; type: functional; settings: serovar L2, 2 h; method in brief: as §3
Chlamydia trachomatis [24] = test: Antibacterial activity against Chlamydia trachomatis serovar D after 5 mins by MCC assay in presence of simulated human serum albumin; type: functional; method in brief: as §3
Chlamydia trachomatis [25] = test: Antibacterial activity against Chlamydia trachomatis serovar D after 120 mins by MCC assay in presence of simulated human serum albumin; type: functional; settings: 2 h; method in brief: as §3
Chlamydia trachomatis [26] = test: Antibacterial activity against Chlamydia trachomatis serovar E after 5 mins by MCC assay in presence of simulated human serum albumin; type: functional; method in brief: as §3
Chlamydia trachomatis [27] = test: Antibacterial activity against Chlamydia trachomatis serovar E after 120 mins by MCC assay in presence of simulated human serum albumin; type: functional; settings: 2 h; method in brief: as §3
Chlamydia trachomatis [28] = test: Antibacterial activity against Chlamydia trachomatis serovar L2 after 5 mins by MCC assay in presence of simulated human serum albumin; type: functional; settings: serovar L2, 5 min; method in brief: as §3
Chlamydia trachomatis [29] = test: Antibacterial activity against Chlamydia trachomatis serovar L2 after 120 mins by MCC assay in presence of simulated human serum albumin; type: functional; settings: serovar L2, 2 h; method in brief: as §3

Structure (SMILES): CCCCCCCCOC[C@H](O)CO
- Activity [1]: Non-toxic
- Activity (Chlamydia trachomatis [2]): Active
- Activity (Chlamydia trachomatis [3]): Active
- Activity (Chlamydia trachomatis [4]): Active
- Activity [5]: Non-toxic
- inhibition (INH) (Chlamydia trachomatis [6]): 100%
- inhibition at 3130 µM (Chlamydia trachomatis [7]): 98.2%
- Activity (Chlamydia trachomatis [8]): Active
- Activity (Chlamydia trachomatis [9]): Active
- Activity (Chlamydia trachomatis [10]): Active
- Activity (Chlamydia trachomatis [11]): Active
- MCC (Chlamydia trachomatis [12]): 7.5 mM
- MCC (Chlamydia trachomatis [13]): 7.5 mM
- MCC (Chlamydia trachomatis [14]): 7.5 mM
- MCC (Chlamydia trachomatis [15]): 7.5 mM
- MCC (Chlamydia trachomatis [16]): 7.5 mM
- MCC (Chlamydia trachomatis [17]): 7.5 mM
- MCC (Chlamydia trachomatis [18]): 30 mM
- MCC (Chlamydia trachomatis [19]): 7.5 mM
- MCC (Chlamydia trachomatis [20]): 30 mM
- MCC (Chlamydia trachomatis [21]): 7.5 mM
- MCC (Chlamydia trachomatis [22]): 30 mM
- MCC (Chlamydia trachomatis [23]): 7.5 mM
- MCC (Chlamydia trachomatis [24]): 30 mM
- MCC (Chlamydia trachomatis [25]): 7.5 mM
- MCC (Chlamydia trachomatis [26]): 30 mM
- MCC (Chlamydia trachomatis [27]): 7.5 mM
- MCC (Chlamydia trachomatis [28]): 30 mM
- MCC (Chlamydia trachomatis [29]): 7.5 mM

— ChEMBL document CHEMBL1212805, “Evaluation of WLBU2 peptide and 3-O-octyl-sn-glycerol lipid as active ingredients for a topical microbicide formulation targeting Chlamydia trachomatis” (Antimicrob Agents Chemother, 2010)
